From ChEMBL document CHEMBL4371029, “Design, synthesis and evaluation of N2,N4-diaminoquinazoline based inhibitors of phosphodiesterase type 5” (Bioorg Med Chem Lett, 2019) come the findings set out here.

One series relates to Artery. In words: Vasorelaxant activity in Wistar rat endothelium intact pulmonary artery rings assessed as inhibition of phenylephrine-induced contraction. It is filed as functional, tissue-based.
Series [1] is described as follows: Equilibrium solubility of the compound in pH 7.4 phosphate buffer saline at 1 mg sonicated for 1 hr followed by 6 hrs incubation by shake flask method. It is filed as physicochemical. To be noted: phosphate buffered saline.
In series [2] the target is cGMP-specific 3',5'-cyclic phosphodiesterase (Rattus norvegicus, UniProt O54735). In words: Inhibition of rat lung PDE5 using [3H]cGMP as substrate measured after 10 mins by scintillation counting method.
Another series has as its system A549. In words: Cytotoxicity against human A549 cells after 72 hrs by MTT assay. To be noted: A549, 72 h. It is filed as cell-based. Summed up: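 A549 adenocarcinomic human alveolar basal epithelial cells (ATCC CCL-185). Viability read by MTT; result expressed as IC50.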
A short description of series [3]: Selectivity index, ratio of IC50 for histone activated chicken PDE6 to IC50 for rat lung PDE5.
The nature of series [4]: Inhibition of histone activated chicken PDE6 using [3H]cGMP as substrate measured after 10 mins by scintillation counting method. Also on record: species or system Gallus gallus. Summed up:
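Radioactive enzyme assay adapted from Sonnenburg et al. IC50 is the concentration giving 50% enzyme inhibition. Percent inhibition at the highest concentration tested is also recorded.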

Series [5] can be described thus: Selectivity index, ratio of IC50 for human A549 cells to IC50 for rat lung PDE5.

In brackets after ≈: the same amount, converted by molar mass.

Regarding `NS(=O)(=O)c1cccc(Nc2nc(NCc3ccccc3)c3ccccc3n2)c1`, in the series with Artery, the EC50 amounted to 1630 nM. The compound also yielded a solubility (thermodynamic) at 6 h in series [1] of 1370 µM (≈ 556 µg/mL). In addition, the results for the IC50 (in series [2]; in the series with A549; in series [4]) were 72 nM, 11200 nM and 332 nM, respectively. For the same compound, the Ratio IC50 in series [3] was found to be 4.61; in series [5], 155.

On to `NC(=O)c1cccc(Nc2nc(NCc3cccs3)c3ccccc3n2)c1`, for which the midpoint of inhibition in series [2], the IC50, lay at 290 nM.

In the case of `c1ccc(Nc2nc(NCc3cccs3)c3ccccc3n2)cc1`, the IC50 in series [2] came out at 1440 nM.

Regarding `COc1cccc(CNc2nc(Nc3cccc(S(N)(=O)=O)c3)nc3ccccc23)c1`, the IC50 in series [2] was 350 nM. Against the preceding compound, the IC50 is about 4.1-fold lower.

Turning to `COc1cccc(CNc2nc(Nc3cccc(S(N)(=O)=O)c3)nc3cc(OC)c(OC)cc23)c1`, the IC50 in series [2] stood at 443 nM.

The compound `COc1cc2nc(Nc3cccc(S(N)(=O)=O)c3)nc(NCc3ccccc3)c2cc1OC` displayed an IC50 in series [2] of 218 nM.

In the case of `c1csc(CNc2nc(Nc3ccc(N4CCOCC4)cc3)nc3ccccc23)c1`, the thermodynamic solubility at 6 h in series [1] amounted to 480 µM (≈ 200 µg/mL). Besides, the results for the IC50 (in series [2]; in the series on A549; in series [4]) were 514 nM, 11400 nM and 610 nM, respectively. Besides, the Ratio IC50 is 1.19 in series [3] and 22 in series [5].

Regarding `NS(=O)(=O)c1ccc(Nc2nc(NCc3ccccc3)c3ccccc3n2)cc1`, the IC50 in series [2] was 946 nM.

In series [1], `c1ccc(CNc2nc(Nc3ccc(N4CCOCC4)cc3)nc3ccccc23)cc1` showed a thermodynamic solubility at 6 h of 600 µM (≈ 247 µg/mL). The IC50 in series [2] was 525 nM; in the series with A549, 12100 nM; in series [4], 450 nM. Moreover, the Ratio IC50 turned out to be 0.86 in series [3] and 23 in series [5].

`NS(=O)(=O)c1cccc(Nc2nc(NCc3cccs3)c3ccccc3n2)c1`: in the series with Artery, the EC50 was 2280 nM. The compound also came in with a thermodynamic solubility at 6 h in series [1] of 340 µM (≈ 140 µg/mL). The values for the IC50 (in series [2]; in the series with A549; in series [4]) were 89 nM, 15000 nM and 360 nM, respectively. The Ratio IC50 in series [3] came to 4.04; in series [5] it was 169.

`Cc1cc(Nc2nc(Nc3cccc(S(N)(=O)=O)c3)nc3ccccc23)n[nH]1` registered an IC50 in series [2] of 3710 nM.

Compound `COc1cc2nc(Nc3cccc(S(N)(=O)=O)c3)nc(NCc3ccco3)c2cc1OC` returned an IC50 in series [2] of 284 nM.

In series [2], `NC(=O)c1ccc(Nc2nc(NCc3cccs3)c3ccccc3n2)cc1` registered an IC50 of 177 nM.

For `O=C(Nc1ccccc1)Nc1ccc(Nc2nc(NCc3cccs3)c3ccccc3n2)cc1`, half-maximal inhibition in series [2] (IC50) required 775 nM. This IC50 lies about 4.4-fold higher than the previous one.

As for `CCCc1nn(C)c2c(=O)[nH]c(-c3cc(S(=O)(=O)N4CCN(C)CC4)ccc3OCC)nc12`, in the series on Artery, the EC50 was found to be 140 nM. Further, half-maximal inhibition in series [4] (IC50) required 13 nM.

Regarding `Clc1cnc(Nc2ccccc2)nc1NCc1ccccc1`, the results for the IC50 in series [2] and in series [4] were greater than 10000 nM and 33500 nM, respectively.

`c1ccc(CNc2nc(Nc3ccccc3)nc3ccccc23)cc1` came in with a thermodynamic solubility at 6 h in series [1] of 410 µM (≈ 134 µg/mL). Further, the half-maximal inhibitory concentration (IC50) in series [2] came out at 1380 nM; with A549 it was 12300 nM; in series [4], 890 nM. Also, the Ratio IC50 in series [3] was determined as 0.65; in series [5] it was 9.

On to `NS(=O)(=O)c1ccc(Nc2nc(NCc3cccs3)c3ccccc3n2)cc1`, for which, in series [2], inhibition was half-maximal at 224 nM (IC50).

The compound `COc1cc2nc(Nc3cccc(S(N)(=O)=O)c3)nc(NCc3cccs3)c2cc1OC` had an IC50 in series [2] of 555 nM.

On to `NS(=O)(=O)c1cccc(Nc2nc(NCc3ccco3)c3ccccc3n2)c1`, for which the thermodynamic solubility at 6 h in series [1] turned out to be 380 µM (≈ 150 µg/mL). Also, the results for the IC50 (in series [2]; in the series on A549; in series [4]) were 116 nM, 26900 nM and 190 nM, respectively. Further, the results for the Ratio IC50 in series [3] and in series [5] were 1.64 and 232, respectively.

Take `CN(C)S(=O)(=O)c1ccc(Nc2nc(NCc3ccccc3)c3ccccc3n2)cc1`: in series [2], the IC50 is 1260 nM.
